Reference: PMC3518307 (Bioorganic & medicinal chemistry letters, 2012)

Experiments:
telomerase = telomerase (Homo sapiens, UniProt O14746); assay: Telomerase inhibition assay using partially purified telomerase; type: biochemical
How it was run: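 Partially purified telomerase, prepared by an adapted published procedure, used instead of the crude HeLa cell homogenate of the standard assay to limit extra nucleic acids that could bind bis-intercalators in the mix; IC50 from inhibition curves, with error values reported.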

[1] = biological target: reverse transcriptase from HIV-1 (Human immunodeficiency virus type 1 group M subtype B, UniProt P04585); assay: Single point assay of HIV-RT activity; type: biochemical; details: mono-intercalators

Chain of telomerase (O14746 whole entry): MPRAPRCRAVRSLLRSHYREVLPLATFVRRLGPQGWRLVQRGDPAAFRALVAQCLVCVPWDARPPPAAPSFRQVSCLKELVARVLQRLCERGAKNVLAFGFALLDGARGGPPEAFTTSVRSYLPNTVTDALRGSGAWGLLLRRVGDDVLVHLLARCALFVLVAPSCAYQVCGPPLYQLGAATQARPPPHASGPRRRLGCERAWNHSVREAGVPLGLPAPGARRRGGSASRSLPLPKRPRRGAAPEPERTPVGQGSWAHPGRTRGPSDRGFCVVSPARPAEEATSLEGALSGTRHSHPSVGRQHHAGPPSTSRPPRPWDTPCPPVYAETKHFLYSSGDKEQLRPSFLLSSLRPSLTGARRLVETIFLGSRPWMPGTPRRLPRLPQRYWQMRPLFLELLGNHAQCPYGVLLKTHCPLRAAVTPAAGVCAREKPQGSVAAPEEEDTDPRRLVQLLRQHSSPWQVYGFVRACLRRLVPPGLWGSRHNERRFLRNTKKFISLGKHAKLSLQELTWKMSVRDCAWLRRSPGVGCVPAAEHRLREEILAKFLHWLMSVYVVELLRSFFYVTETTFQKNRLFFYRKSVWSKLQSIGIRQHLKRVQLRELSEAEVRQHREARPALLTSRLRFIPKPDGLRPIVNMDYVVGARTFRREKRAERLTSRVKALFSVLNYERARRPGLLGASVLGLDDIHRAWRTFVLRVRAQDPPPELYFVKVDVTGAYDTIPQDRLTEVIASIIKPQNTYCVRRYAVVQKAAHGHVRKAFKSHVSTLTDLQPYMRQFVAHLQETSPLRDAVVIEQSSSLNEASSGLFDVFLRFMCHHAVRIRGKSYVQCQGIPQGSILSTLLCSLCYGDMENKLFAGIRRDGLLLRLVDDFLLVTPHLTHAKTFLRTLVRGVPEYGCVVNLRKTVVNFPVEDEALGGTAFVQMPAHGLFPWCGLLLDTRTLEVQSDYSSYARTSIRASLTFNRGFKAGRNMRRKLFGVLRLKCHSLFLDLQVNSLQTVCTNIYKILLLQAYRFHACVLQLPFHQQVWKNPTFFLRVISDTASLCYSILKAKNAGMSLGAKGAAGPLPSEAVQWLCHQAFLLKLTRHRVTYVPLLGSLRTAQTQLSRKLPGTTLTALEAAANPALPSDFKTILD
Chain of telomerase (O60832 whole entry partner): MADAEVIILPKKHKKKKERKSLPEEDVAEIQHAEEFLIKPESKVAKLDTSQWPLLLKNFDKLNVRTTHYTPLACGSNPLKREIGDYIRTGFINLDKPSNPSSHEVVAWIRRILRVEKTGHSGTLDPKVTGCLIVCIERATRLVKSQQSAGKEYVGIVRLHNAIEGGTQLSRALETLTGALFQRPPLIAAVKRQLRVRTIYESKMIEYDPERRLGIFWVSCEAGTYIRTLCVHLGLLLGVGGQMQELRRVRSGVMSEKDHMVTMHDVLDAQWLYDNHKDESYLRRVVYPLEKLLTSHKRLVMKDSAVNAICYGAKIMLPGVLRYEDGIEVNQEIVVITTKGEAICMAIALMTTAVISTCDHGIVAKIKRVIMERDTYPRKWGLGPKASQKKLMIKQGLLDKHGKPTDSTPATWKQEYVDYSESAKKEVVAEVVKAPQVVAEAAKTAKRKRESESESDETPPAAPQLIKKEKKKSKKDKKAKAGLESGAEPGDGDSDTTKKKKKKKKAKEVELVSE
Chain of telomerase (Q9NPE3 whole entry partner): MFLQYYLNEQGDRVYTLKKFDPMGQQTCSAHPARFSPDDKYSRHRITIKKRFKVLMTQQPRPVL
Chain of telomerase (Q9NX24 whole entry partner): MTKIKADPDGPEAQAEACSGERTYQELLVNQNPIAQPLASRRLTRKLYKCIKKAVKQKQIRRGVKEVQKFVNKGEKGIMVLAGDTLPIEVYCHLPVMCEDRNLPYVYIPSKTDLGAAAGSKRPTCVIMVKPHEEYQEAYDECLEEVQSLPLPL
Chain of telomerase (Q9NY12 whole entry partner): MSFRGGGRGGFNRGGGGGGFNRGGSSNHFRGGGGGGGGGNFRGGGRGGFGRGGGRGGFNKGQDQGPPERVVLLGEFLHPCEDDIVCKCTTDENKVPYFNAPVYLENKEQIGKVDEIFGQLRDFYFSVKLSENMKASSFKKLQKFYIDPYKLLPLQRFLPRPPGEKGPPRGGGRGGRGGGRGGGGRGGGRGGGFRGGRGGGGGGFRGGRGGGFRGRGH
Chain of telomerase (Q9BUR4 whole entry partner): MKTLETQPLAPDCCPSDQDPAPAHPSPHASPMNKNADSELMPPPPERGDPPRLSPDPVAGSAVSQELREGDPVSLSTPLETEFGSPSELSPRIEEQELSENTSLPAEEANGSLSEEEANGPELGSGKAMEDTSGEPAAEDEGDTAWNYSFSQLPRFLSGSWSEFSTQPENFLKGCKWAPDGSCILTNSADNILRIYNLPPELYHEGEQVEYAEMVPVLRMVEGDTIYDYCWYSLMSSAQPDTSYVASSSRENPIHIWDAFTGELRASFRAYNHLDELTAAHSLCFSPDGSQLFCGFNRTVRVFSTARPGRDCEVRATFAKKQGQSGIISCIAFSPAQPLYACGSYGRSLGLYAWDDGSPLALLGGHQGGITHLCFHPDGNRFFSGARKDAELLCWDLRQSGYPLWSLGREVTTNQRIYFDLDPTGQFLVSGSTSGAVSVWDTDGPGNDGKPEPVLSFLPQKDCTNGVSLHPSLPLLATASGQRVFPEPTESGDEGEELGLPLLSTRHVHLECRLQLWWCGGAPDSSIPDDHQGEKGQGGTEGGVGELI

Compound | IC50 (telomerase) | IC50 estimates against reverse transcriptase [1]
NCCCC[C@H](NC(=O)CCNC(=O)C(N)CN)C(N)=O (some centres unmarked) [compound 1] | 103 nM | –
O=C(O)c1ccc2cc3ccccc3cc2c1 [2-Anthracene carboxylic acid] | – | No inhibition observed
COc1ccc2nc3cc(Cl)ccc3c(N)c2c1 [9-Amino-6-Chloro-2-Methoxy acridine] | – | No inhibition observed
O=C(O)c1cccc2cc3ccccc3cc12 [1-Anthracene carboxylic acid] | – | No inhibition observed
O=C(O)c1c2ccccc2nc2ccccc12 [9-Acridine carboxylic acid] | – | No inhibition observed
